Test results as given in paper PMC8240349 (Journal of Traditional and Complementary Medicine, 2021).
Read-outs that look alike come from different tables or passages of the source. Marks after values point to notes of the source that are not given here.

What was measured:
[1] = assay type: in vivo, human; conditions: for AUC0-t / AUC0-∞ / CL/F / MRT / Vz/F / t1/2z / tmax / λ / Cmax: median (range)
Procedure, shortened: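 Healthy Thai adults took oral 1,000 mg AL extract capsules with 200 ml water, either once (group 1) or daily for 21 days (group 2), with 20 active recipients per group. Plasma atractylodin was measured by reversed-phase C18 HPLC (UV 340 nm, acetonitrile:water 70:30, 25 °C; LOQ 2.5 ng/ml). Cmax was read from observed data. t1/2z came from log-linear regression of at least the last three points. MRT was AUMC0-∞/AUC0-∞.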

CCA = conditions: bioassay-guided activity; cited from earlier work
[2] = rats, cited from earlier work
[3] = group 1, single 1,000 mg AL, all
[4] = group 1, single 1,000 mg AL, female
[5] = group 1, single 1,000 mg AL, male
[6] = group 2, daily 1,000 mg AL, day 1, all
[7] = group 2, daily 1,000 mg AL, day 1, female
[8] = group 2, daily 1,000 mg AL, day 1, male
[9] = group 2, daily 1,000 mg AL, day 21, all
[10] = group 2, daily 1,000 mg AL, day 21, female
[11] = group 2, daily 1,000 mg AL, day 21, male
[12] = intravenous 2 mg/kg body weight atractylodin
[13] = oral 30 g/kg body weight A. rhizoma
[14] = oral 40 g/kg body weight crude A. rhizoma

In the case of `C/C=C/C#CC#C/C=C/c1ccco1` [atractylodin], the “plasma atractylodin after 6 h” value ([1]; all participants, both groups) is reported as “undetectable”, the “observed Cmax, range” value ([1]; both groups, model-independent analysis) is reported as 7.1 to 152.7 ng/mL and the AUC0-t [1, 3] is reported as 118.27 (72.47–169.90) ng.h/ml. The “AUC0-∞” value [1, 3] was 123.70 (75.13–176.96) ng.h/ml, the CL/F [1, 3] was 6.68 (4.46–13.70) l/kg/h and the MRT [1, 3] was 2.42 (1.74–3.11) h. The Vz/F [1, 3] was 11.45 (7.06–20.17) l/kg, the t1/2z [1, 3] was 1.13 (0.78–1.48) h and the tmax [1, 3] was 1 (0.75–1.5) h. The λ [1, 3] was 0.62 (0.47–0.89) /h, the AUC0-t [1, 4] was 122.67 (72.47–192.85) ng.h/ml and the “AUC0-∞” value [1, 4] was 128.13 (75.13–199.88) ng.h/ml. The CL/F [1, 4] was 6.87 (4.48–13.70) l/kg/h, the Cmax [1, 4] was 58.65 (42.50–96.80) ng/ml and the MRT [1, 4] was 2.21 (1.70–3.74) h. For the same compound, the Vz/F [1, 4] was 12.11 (6.62–20.17) l/kg, the t1/2z [1, 4] was 1.18 (0.72–2.19) h and the tmax [1, 4] was 1.0 (0.75–1.0) h. For the same compound, the λ [1, 4] was 0.71 (0.37–0.92) /h, the AUC0-t [1, 5] was 142.14 (83.48–199.75) ng.h/ml and the “AUC0-∞” value [1, 5] was 146.88 (86.09–226.53) ng.h/ml. For the same compound, the CL/F [1, 5] was 6.29 (2.80–8.92) l/kg/h, the Cmax [1, 5] was 59.20 (41.80.50–99.30) ng/ml and the MRT [1, 5] was 2.42 (1.71–2.94) h. The Vz/F [1, 5] was 11.49 (8.35–56.42) ^a l/kg, the t1/2z [1, 5] was 1.23 (0.13–2.77) h and the tmax [1, 5] was 1.0 (0.75–2.0) h. For the same compound, the λ [1, 5] was 0.85 (0.29–1.10) /h, the “participants with atractylodin detected at 0.25 h” value ([1]; group 1, single 1,000 mg AL, 10 participants) was 50% and the AUC0-t [1, 6] was 93.06 (12.13–276.28) ng.h/ml. For the same compound, the “AUC0-∞” value [1, 6] was 112.2 (20.11–306.76) ng.h/ml, the CL/F [1, 6] was 7.33 (2.87–33.43) l/kg/h and the Cmax [1, 6] was 47.10 (7.10–129.90) ng/ml. For the same compound, the MRT [1, 6] was 2.60 (1.58–5.17) h, the Vz/F [1, 6] was 12.75 (4.44–61.56) l/kg and the t1/2z [1, 6] was 1.16 (0.63–3.75) h. For the same compound, the tmax [1, 6] was 1.0 (0.5–2.0) h, the λ [1, 6] was 0.60 (0.19–1.11) /h and the AUC0-t [1, 7] was 99.67 (42.88–276.28) ng.h/ml. For the same compound, the “AUC0-∞” value [1, 7] was 139.56 (70.21–248.22) ng.h/ml, the CL/F [1, 7] was 6.43 (2.87–15.00) l/kg/h and the Cmax [1, 7] was 54.35 (16.10–129.90) ng/ml. The MRT [1, 7] was 2.66 (1.70–3.99) h, the Vz/F [1, 7] was 11.97 (4.44–37.88) l/kg and the t1/2z [1, 7] was 1.36 (0.85–1.75) h. For the same compound, the λ [1, 7] was 0.52 (0.40–0.82) /h, the AUC0-t [1, 8] was 82.88 (12.13–181.08) ng.h/ml and the “AUC0-∞” value [1, 8] was 92.40 (20.11–210.23) ng.h/ml. The CL/F [1, 8] was 8.38 (3.77–33.43) l/kg/h, the Cmax [1, 8] was 41.90 (7.10–67.20) ng/ml and the MRT [1, 8] was 2.47 (1.58–5.17) h. For the same compound, the Vz/F [1, 8] was 13.96 (6.73–61.56) l/kg, the t1/2z [1, 8] was 1.09 (0.63–3.75) h and the tmax [1, 8] was 1.0 (1.0–2.0) h. The λ [1, 8] was 0.64 (0.19–1.11) /h, the “participants with atractylodin detected at 0.5 h” value ([1]; group 2, daily 1,000 mg AL, day 1, 17 participants) was 85% and the AUC0-t [1, 9] was 106.67 (40.42–259.81) ng.h/ml. The “AUC0-∞” value [1, 9] was 117.75 (48.73-269-21) ng.h/ml, the CL/F [1, 9] was 6.80 (2.95–14.82) l/kg/h and the Cmax [1, 9] was 46.95 (20.10–152.70) ng/ml. The MRT [1, 9] was 2.64 (1.58–4.54) h, the Vz/F [1, 9] was 12.85 (3.58–31.55) l/kg and the t1/2z [1, 9] was 1.14 (0.80–2.17) h. For the same compound, the tmax [1, 9] was 1.0 (0.5–2.0) h, the λ [1, 9] was 0.61 (0.32–0.87) /h and the AUC0-t [1, 10] was 118.05 (42.97–212.09) ng.h/ml. The “AUC0-∞” value [1, 10] was 145.54 (67.49–232.33) ng.h/ml, the CL/F [1, 10] was 5.93 (3.79–11.38) l/kg/h and the Cmax [1, 10] was 52.55 (20.10–152.70) ng/ml. The MRT [1, 10] was 2.61 (1.58–4.54) h, the Vz/F [1, 10] was 12.12 (5.11–31.55) l/kg and the t1/2z [1, 10] was 1.28 (0.80–2.17) h. For the same compound, the tmax [1, 10] was 1.0 (0.5–2.0) h, the λ [1, 10] was 0.54 (0.32–0.87) /h and the AUC0-t [1, 11] was 75.38 (40.42–259.81) ng.h/ml. For the same compound, the “AUC0-∞” value [1, 11] was 91.67 (48.73-269-21) ng.h/ml, the CL/F [1, 11] was 7.90 (2.95–14.82) l/kg/h and the Cmax [1, 11] was 44.0 (22.0–107.0) ng/ml. For the same compound, the MRT [1, 11] was 2.64 (1.95–3.08) h, the Vz/F [1, 11] was 13.79 (3.58–22.13) l/kg and the t1/2z [1, 11] was 1.08 (0.84–1.65) h. The tmax [1, 11] was 1.0 (1.0–2.0) h, the λ [1, 11] was 0.64 (0.42–0.82) /h and the “participants with atractylodin detected at 0.5 h” value ([1]; group 2, daily 1,000 mg AL, day 21, 19 participants) was 95%. The “plasma atractylodin level at 4 h” value ([1]; group 2, daily 1,000 mg AL, range) was 2.5 to 18.2 ng/mL, the “accumulation after multiple oral dosing” value ([1]; human plasma, multiple oral dosing for 21 days) was “no accumulation” and the “time by which atractylodin was cleared in plasma” value ([1]; most participants) was no more than 4 h. For the same compound, the “IC50, anti-CCA activity” value (CCA) was 20 to 25 µg/mL, the “central volume of distribution (Vc)” value [2, 12] was 31.7 L/kg and the t1/2 [2, 12] was 3.3 h. The “total clearance (CL)” value [2, 12] was 110 mL/min/kg, the “mean maximum plasma concentration (Cmax)” value [2, 13] was 1,930 ng/ml and the “terminal elimination half-life (t1/2)” value [2, 13] was 8 h. For the same compound, the “time to Cmax (tmax)” value [2, 13] was 2.25 h, the CL/F [2, 14] was 111 mL/min/kg and the “mean Cmax” value [2, 14] was 625 ng/mL. The “mean residence time (MRT)” value [2, 14] was 4.8 h.
